Reference: ChEMBL document CHEMBL4229322, “Antibacterial Paramagnetic Quinones from Actinoallomurus” (2017)
Converted amounts (≈) assume the structure as drawn. The source made the active and inactive calls. No cut-off for these calls is given here.

Legend:
Type in all cases: functional
[1] = system: Mycolicibacterium smegmatis; test: Antimicrobial activity against Mycobacterium smegmatis str. MC2 155 by broth microdilution method
Escherichia coli [2] = test: Antimicrobial activity against delta-tolC containing Escherichia coli L4242 by broth microdilution method
Escherichia coli [3] = test: Antimicrobial activity against hyperpermeable Escherichia coli G1640 by broth microdilution method
Escherichia coli [4] = test: Antimicrobial activity against Escherichia coli ATCC 25922 by broth microdilution method
Moraxella catarrhalis = test: Antimicrobial activity against Moraxella catarrhalis L3292 by broth microdilution method
Haemophilus influenzae = test: Antimicrobial activity against Haemophilus influenzae L3296 by broth microdilution method
Acinetobacter baumannii = test: Antimicrobial activity against Acinetobacter baumannii ATCC 13637 by broth microdilution method
[5] = system: Stenotrophomonas maltophilia; test: Antimicrobial activity against Stenotrophomonas maltophilia L3030 by broth microdilution method
Staphylococcus aureus [6] = test: Antimicrobial activity against methicillin-sensitive Staphylococcus aureus ATCC 6538P by broth microdilution method
Staphylococcus aureus [7] = test: Antimicrobial activity against methicillin-resistant Staphylococcus aureus L1400 by broth microdilution method
Procedure, shortened: (§1)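 CLSI broth microdilution in Müller Hinton broth containing 20 mg/L CaCl2 and 10 mg/L MgCl2. Clinical isolates inoculated at 5 × 10^5 cfu/mL and incubated at 37 °C for 20−24 h. MIC read as the lowest inhibiting concentration.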

Staphylococcus aureus [8] = test: Antimicrobial activity against glycopeptide-intermediate resistant Staphylococcus aureus L3797 by broth microdilution method; procedure, shortened: as §1
Staphylococcus aureus [9] = test: Antimicrobial activity against glycopeptide-intermediate resistant Staphylococcus aureus L3798 by broth microdilution method; procedure, shortened: as §1
[10] = system: Staphylococcus haemolyticus; test: Antimicrobial activity against methicillin-sensitive Staphylococcus haemolyticus L1729 by broth microdilution method
[11] = system: Staphylococcus haemolyticus; test: Antimicrobial activity against methicillin-resistant Staphylococcus haemolyticus L1730 by broth microdilution method; procedure, shortened: as §1
Streptococcus pyogenes [12] = test: Antimicrobial activity against Streptococcus pyogenes L49 by broth microdilution method
Streptococcus pyogenes [13] = test: Antimicrobial activity against Streptococcus pyogenes ATCC BAA 1407 by broth microdilution method
Streptococcus pyogenes [14] = test: Antimicrobial activity against Streptococcus pyogenes ATCC BAA 1402 by broth microdilution method
Enterococcus faecium [15] = test: Antimicrobial activity against VanS expressing Enterococcus faecium L568 by broth microdilution method
Enterococcus faecium [16] = test: Antimicrobial activity against VanA expressing Enterococcus faecium L569 by broth microdilution method
Pseudomonas aeruginosa = test: Antimicrobial activity against Pseudomonas aeruginosa ATCC 27853 by broth microdilution method
[17] = system: Lactobacillus delbrueckii; test: Antimicrobial activity against Lactobacillus delbrueckii ATCC 4797 by broth microdilution method
Bacteroides fragilis = test: Antimicrobial activity against Bacteroides fragilis ATCC 25285 by broth microdilution method
Cutibacterium acnes = test: Antimicrobial activity against Propionibacterium acnes ATCC 25476 by broth microdilution method
Clostridioides difficile = test: Antimicrobial activity against Clostridium difficile L4013 by broth microdilution method

Compound GENTAMICIN has an MIC [1] of 16 µg/mL, an MIC (Escherichia coli [2]) of 0.25 µg/mL and an MIC (Escherichia coli [3]) of 0.25 µg/mL. For the same compound, the MIC (Escherichia coli [4]) was 0.25 µg/mL, the MIC (Moraxella catarrhalis) was 0.25 µg/mL and the MIC (Haemophilus influenzae) was 128 µg/mL. For the same compound, the MIC (Acinetobacter baumannii) was 0.125 µg/mL and the MIC [5] was 64 µg/mL.

`COc1cc2c(=O)c3cc4c(=O)c(OC)cc(=O)c4c(O)c3c(=O)c2c2c1C(=O)OC2` was tested, and the MIC (Staphylococcus aureus [6]) was “Active”, the MIC (Staphylococcus aureus [7]) was “Active” and the MIC (Staphylococcus aureus [8]) was “Active”. For the same compound, the MIC (Staphylococcus aureus [9]) was “Active”, the MIC [10] was “Active” and the MIC [11] was “Active”. The MIC (Streptococcus pyogenes [12]) was “Active”, the MIC (Streptococcus pyogenes [13]) was “Active” and the MIC (Streptococcus pyogenes [14]) was “Active”. For the same compound, the MIC (Enterococcus faecium [15]) was “Active”, the MIC (Enterococcus faecium [16]) was “Active” and the MIC [1] was “Active”. For the same compound, the MIC (Escherichia coli [2]) was “Active”, the MIC (Escherichia coli [3]) was “Active” and the MIC (Escherichia coli [4]) was “Active”. For the same compound, the MIC (Moraxella catarrhalis) was “Active”, the MIC (Haemophilus influenzae) was “Active” and the MIC (Pseudomonas aeruginosa) was “Active”. The MIC (Acinetobacter baumannii) was “Active”, the MIC [5] was “Active” and the MIC [17] was “Active”. For the same compound, the MIC (Bacteroides fragilis) was “Active”, the MIC (Cutibacterium acnes) was “Active” and the MIC (Clostridioides difficile) was “Active”.

For `CNc1cc(=O)c2c(O)c3c(=O)c4c5c(c(OC)cc4c(=O)c3cc2c1=O)C(=O)OC5`, the MIC (Staphylococcus aureus [6]) was “Active”, the MIC (Staphylococcus aureus [7]) was “Active” and the MIC (Staphylococcus aureus [8]) was “Active”. For the same compound, the MIC (Staphylococcus aureus [9]) was “Active”, the MIC [10] was “Active” and the MIC [11] was “Active”. The MIC (Streptococcus pyogenes [12]) was “Active”, the MIC (Streptococcus pyogenes [13]) was “Active” and the MIC (Streptococcus pyogenes [14]) was “Active”. The MIC (Enterococcus faecium [15]) was “Active”, the MIC (Enterococcus faecium [16]) was “Active” and the MIC [1] was “Active”. The MIC (Escherichia coli [2]) was “Active”, the MIC (Escherichia coli [3]) was “Active” and the MIC (Escherichia coli [4]) was “Active”. For the same compound, the MIC (Moraxella catarrhalis) was “Active”, the MIC (Haemophilus influenzae) was “Active” and the MIC (Pseudomonas aeruginosa) was “Active”. For the same compound, the MIC (Acinetobacter baumannii) was “Active”, the MIC [5] was “Active” and the MIC [17] was “Active”. For the same compound, the MIC (Bacteroides fragilis) was “Active”, the MIC (Cutibacterium acnes) was “Active” and the MIC (Clostridioides difficile) was “Active”.

`O=C1OCc2c1c(O)cc1c(=O)c3cc4c(=O)c(O)cc(=O)c4c(O)c3c(=O)c21` was tested, and the MIC (Staphylococcus aureus [6]) was > 16 µg/mL, the MIC (Staphylococcus aureus [7]) was > 16 µg/mL and the MIC (Staphylococcus aureus [8]) was > 16 µg/mL. The MIC (Staphylococcus aureus [9]) was > 16 µg/mL, the MIC [10] was > 16 µg/mL and the MIC [11] was > 16 µg/mL. For the same compound, the MIC (Streptococcus pyogenes [12]) was 16 µg/mL (≈ 40.8 µM), the MIC (Streptococcus pyogenes [13]) was 8 µg/mL (≈ 20.4 µM) and the MIC (Streptococcus pyogenes [14]) was 8 µg/mL (≈ 20.4 µM). The MIC (Enterococcus faecium [15]) was > 16 µg/mL, the MIC (Enterococcus faecium [16]) was > 16 µg/mL and the MIC [1] was > 16 µg/mL. The MIC (Escherichia coli [2]) was > 16 µg/mL, the MIC (Escherichia coli [3]) was > 16 µg/mL and the MIC (Escherichia coli [4]) was > 16 µg/mL. For the same compound, the MIC (Moraxella catarrhalis) was > 16 µg/mL, the MIC (Haemophilus influenzae) was > 16 µg/mL and the MIC (Pseudomonas aeruginosa) was > 16 µg/mL. For the same compound, the MIC (Acinetobacter baumannii) was > 16 µg/mL, the MIC [5] was > 16 µg/mL and the MIC [17] was > 16 µg/mL. For the same compound, the MIC (Bacteroides fragilis) was > 16 µg/mL, the MIC (Cutibacterium acnes) was > 16 µg/mL and the MIC (Clostridioides difficile) was > 64 µg/mL.

In the case of `CN[C@H](CC(C)C)C(=O)N[C@H]1C(=O)N[C@@H](CC(N)=O)C(=O)N[C@H]2C(=O)N[C@H]3C(=O)N[C@H](C(=O)N[C@H](C(=O)O)c4cc(O)cc(O)c4-c4cc3ccc4O)[C@H](O)c3ccc(c(Cl)c3)Oc3cc2cc(c3O[C@@H]2O[C@H](CO)[C@@H](O)[C@H](O)[C@H]2O[C@H]2C[C@](C)(N)[C@H](O)[C@H](C)O2)Oc2ccc(cc2Cl)[C@H]1O` [VANCOMYCIN], the MIC (Staphylococcus aureus [8]) was 8 µg/mL (≈ 5.52 µM), the MIC (Staphylococcus aureus [9]) was 8 µg/mL (≈ 5.52 µM) and the MIC [10] was 2 µg/mL (≈ 1.38 µM). The MIC [11] was 128 µg/mL (≈ 88.3 µM), the MIC (Enterococcus faecium [16]) was > 128 µg/mL and the MIC [1] was > 128 µg/mL. The MIC (Escherichia coli [2]) was > 128 µg/mL, the MIC (Escherichia coli [3]) was > 128 µg/mL and the MIC (Escherichia coli [4]) was > 128 µg/mL. For the same compound, the MIC (Moraxella catarrhalis) was 32 µg/mL (≈ 22.1 µM), the MIC (Haemophilus influenzae) was > 128 µg/mL and the MIC (Pseudomonas aeruginosa) was 2 µg/mL (≈ 1.38 µM). The MIC (Acinetobacter baumannii) was 128 µg/mL (≈ 88.3 µM), the MIC [5] was 128 µg/mL (≈ 88.3 µM) and the MIC [17] was > 128 µg/mL. It also gave an MIC (Bacteroides fragilis) of 16 µg/mL (≈ 11 µM), an MIC (Cutibacterium acnes) of 0.25 µg/mL (≈ 0.173 µM) and an MIC (Clostridioides difficile) of 0.5 µg/mL (≈ 0.345 µM).
